According to paper PMC9064241 (RSC Advances, 2019):

Tests used:
HT29 cells [1] = assay: DMR agonist assay in HT29 cells; format: cell-based, Human; conditions: for EC50: Homo sapiens, HT-29, read-out: HT29 cell, EC50, NPs-derived FFA4 agonists, DMR, HT29 cells
human FFA4 [2] = molecular target: T1, human FFA4 (Homo sapiens, UniProt Q5NUL3); assay: DMR agonist assay in CHO-FFA4 cells; format: cell-based; conditions: for EC50: CHO-FFA4 cell, EC50, NPs-derived FFA4 agonists, DMR, CHO-FFA4 cells; for Selectivity between FFA4 and FFA1: comparison of DMR activity in CHO-FFA4 and CHO-FFA1 cells; for DMR response relative to the TUG891-induced response: screening of 140 natural compounds in CHO-FFA4 cells, of the TUG891-induced response (∼80 pm); for DMR response in CHO-FFA4 cells: 100 μM ALA, 12.5 μM GW9508, 10 μM TAK875 (Fig. 2A)
T1 sequence (Q5NUL3 1-361): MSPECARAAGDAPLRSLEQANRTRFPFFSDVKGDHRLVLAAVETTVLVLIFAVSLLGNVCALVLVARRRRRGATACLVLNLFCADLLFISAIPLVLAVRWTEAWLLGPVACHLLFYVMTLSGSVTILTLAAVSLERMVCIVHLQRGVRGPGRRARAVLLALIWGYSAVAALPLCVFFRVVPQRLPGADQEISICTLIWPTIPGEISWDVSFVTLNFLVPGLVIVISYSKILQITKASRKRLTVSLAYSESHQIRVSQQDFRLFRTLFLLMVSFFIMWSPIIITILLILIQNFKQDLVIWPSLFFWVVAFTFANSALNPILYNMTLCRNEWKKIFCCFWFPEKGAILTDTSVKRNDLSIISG

human FFA1 [3] = molecular target: T2, human FFA1 (Homo sapiens, UniProt O14842); assay: DMR agonist assay in CHO-FFA1 cells; format: cell-based; conditions: for EC50: CHO-FFA1 cell, EC50, NPs-derived FFA4 agonists
CHO-K1 cells = assay: DMR agonist assay in parental CHO-K1 cells; format: cell-based, Chinese hamster
Outline: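 Parental CHO-K1 cells were grown in Ham's F12K with 10% FBS, then seeded on biosensor microplates overnight to a confluent monolayer. Cells were washed twice and held 1–2 h in HBSS, 10 mM HEPES, pH 7.2, 0.1% BSA. After a 2 min baseline, the test compound, diluted in the same buffer, was added. Label-free DMR was recorded for 1 h.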

human FFA1 [4] = molecular target: T2, human FFA1; assay: DMR desensitization assay in CHO-FFA1 cells; format: cell-based; conditions: CHO-FFA1 cell Desensitization IC50, IC50 to desensitize the DMR of 1 μM GW9508 in CHO-FFA1 cells
HT29 cells [5] = assay: DMR desensitization assay in HT29 cells; format: cell-based; conditions: Homo sapiens, HT-29, read-out: HT 29 cell Desensitization IC50
FFA4 = conditions: read-out: EC50 as natural FFA4 agonist; literature retrieval; cited from earlier work
human FFA4 [6] = molecular target: T1, human FFA4; assay: FLIPR calcium flux assay in CHO-FFA4 cells; format: cell-based; conditions: acetylshikonin 100 μM, TUG891 15 μM
human FFA4 [7] = molecular target: T1, human FFA4; assay: DMR desensitization assay in CHO-FFA4 cells; format: cell-based

T2 sequence (O14842 whole entry): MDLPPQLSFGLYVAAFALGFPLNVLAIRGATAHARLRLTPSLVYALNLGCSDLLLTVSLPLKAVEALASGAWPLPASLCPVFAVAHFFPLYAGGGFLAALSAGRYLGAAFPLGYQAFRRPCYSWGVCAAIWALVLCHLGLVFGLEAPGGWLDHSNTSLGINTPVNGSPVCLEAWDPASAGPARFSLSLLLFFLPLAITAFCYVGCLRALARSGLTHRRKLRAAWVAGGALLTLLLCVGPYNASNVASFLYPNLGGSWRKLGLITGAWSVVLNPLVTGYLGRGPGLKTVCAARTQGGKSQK

Cc1cc(O)c2c(c1)C(=O)c1cc(O)cc(O)c1C2=O [Emodin, emodin]
EC50 (HT29 cells [1]): ~39 µM | EC50 (human FFA4 [2]): 38.2 ± 5.02 µM | Selectivity between FFA4 and FFA1 (human FFA4 [2]): selectivity on FFA4 | DMR response relative to the TUG891-induced response (human FFA4 [2]): greater than 30% | EC50 (human FFA1 [3]): > 100 µM

O=C(O)CCc1ccc(NCc2cccc(Oc3ccccc3)c2)cc1 [GW9508]
DMR response in parental CHO-K1 cells (CHO-K1 cells): negligible DMR response | IC50 (human FFA1 [4]): 0.14 ± 0.01 µM | IC50 (HT29 cells [5]): 12 ± 2.12 µM | DMR response in CHO-FFA4 cells (human FFA4 [2]): minor response | Agonist efficacy in CHO-FFA1 cells compared with ALA (human FFA1 [3]): partial agonism

Cc1ccc(-c2ccc(F)cc2COc2ccc(CCC(=O)O)cc2)cc1 [TUG891]
DMR response in parental CHO-K1 cells (CHO-K1 cells): neither GSK137647A (Fig. 2F) nor TUG891 (data not shown) produced detectable DMR events | IC50 (HT29 cells [5]): 0.48 ± 0.12 µM

CC(C)=CCC/C(C)=C/CC/C(C)=C/Cc1c(O)cc(C)c(C(=O)O)c1O [grifolic acid]
EC50 (FFA4): > 30 µM

CC(=O)O[C@H](CC=C(C)C)C1=CC(=O)c2c(O)ccc(O)c2C1=O [Acetylshikonin, acetylshikonin]
EC50 (HT29 cells [1]): 2.82 ± 0.39 µM | Ca2+ response in CHO-FFA4 cells (human FFA4 [6]): produced a Ca^2+ response | EC50 (human FFA4 [2]): 10.2 ± 2.95 µM | Selectivity between FFA4 and FFA1 (human FFA4 [2]): non-selective | DMR response relative to the TUG891-induced response (human FFA4 [2]): greater than 30% | EC50 (human FFA1 [3]): 6.17 ± 2.81 µM

CCCCCCCCCCCCCC[C@@H](O)[C@@H](O)[C@@H](N)CO [phytosphingosine]
EC50 (FFA4): 33.4 µM

Cc1cc(OCCCS(C)(=O)=O)cc(C)c1-c1cccc(COc2ccc3c(c2)OC[C@H]3CC(=O)O)c1 [TAK875]
DMR response in HT29 cells (HT29 cells [1]; TAK875 at 10 μM, MEDICA16): did not induce an observable signal | DMR response in parental CHO-K1 cells (CHO-K1 cells): negligible DMR response | IC50 (HT29 cells [5]): > 20 µM | IC50 (human FFA4 [7]): > 20 µM | DMR response in CHO-FFA4 cells (human FFA4 [2]): did not induce any response
